Pf Dd2 inh: inhibitors of Plasmodium falciparum Dd2 growth | P. falciparum Dd2 growth, SYBR Green, 72 h; stronger effect = lower value | activity change, % at 10 µM | actives 2.3% (n = 94,000) | AID 1159554; in the data active = activity change below about -80%; inconclusive = no clear call, values can overlap the other calls
GASC1 inh: blocks human GASC-1 (KDM4C) demethylase activity; GST-KDM4C 2-372, H3K9me3 peptide, LANCE TR-FRET; AID 720574; inhibition, % at 12.5 µM; actives 0.15% (n = 96,000);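 active = mean replicate inhibition above about 25%, with at least 55% of replicates also reaching it, limit read from the data, passing the limit was not always enough; inconclusive = only one of those two conditions met; inactive = neither condition met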
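Material: GST-tagged GASC-1 (JMJD2C) catalytic fragment, aa 2-372 / Quantity: enzyme final amount 10 nM / Medium: HEPES buffer, pH 7.5, plus ascorbate / Doses: one test concentration per compound / Incubation: 30 min reaction, 60 min detection, RT / Measured by: LANCE TR-FRET / Read-out: inhibition from TR-FRET ratio decrease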
T cruzi growth-1: blocks T. cruzi growth in NIH3T3 culture; T. cruzi beta-gal in NIH3T3, GalScreen luminescence, 90 h; actives 5.9% (n = 77,000); inhibition, % at 8.34 µM;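 active = mean inhibition above about 93%, with at least 55% of replicates each passing it, limit read from the data, passing the limit was not always enough; inconclusive = only one of those two conditions holds; inactive = neither condition holds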
IDH1 R132H inh: inhibitors of human IDH1 R132H | O75874 | IDH1 R132H reductase, diaphorase/resazurin fluorescence, 60 min | inhibition, % at 10 µM | actives 0.18% (n = 70,000); in the data active = inhibition above about 34%; inconclusive = no clear call, values can overlap the other calls; inactive = below about 11%;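 also: 0% = DMSO and 100% = no enzyme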
Target sequence (O75874 whole entry R132H): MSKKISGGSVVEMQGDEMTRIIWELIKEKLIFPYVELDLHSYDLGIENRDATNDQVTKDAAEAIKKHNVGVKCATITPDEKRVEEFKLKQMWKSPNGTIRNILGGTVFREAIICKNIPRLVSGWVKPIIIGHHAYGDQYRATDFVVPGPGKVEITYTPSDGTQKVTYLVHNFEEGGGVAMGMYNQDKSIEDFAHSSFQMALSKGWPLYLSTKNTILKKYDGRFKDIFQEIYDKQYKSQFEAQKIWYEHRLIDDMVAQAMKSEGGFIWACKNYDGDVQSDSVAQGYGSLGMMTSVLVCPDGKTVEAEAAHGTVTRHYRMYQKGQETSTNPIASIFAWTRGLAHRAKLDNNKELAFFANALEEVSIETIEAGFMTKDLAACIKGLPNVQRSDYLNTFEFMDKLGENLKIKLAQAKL
T cruzi growth-2: inhibitors of T. cruzi proliferation; shares compounds with T cruzi growth-1; T. cruzi beta-gal in NIH3T3, GalScreen luminescence, 90 h; inhibition, % at 8.35 µM; actives 72% (n = 5,600); AID 651739;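 active = mean replicate inhibition above about 95% and at least 55% of replicates individually reaching it, limit read from the data; inconclusive = only one of the two criteria is met; inactive = neither criterion is met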
T cruzi growth-3: inhibitors of T. cruzi proliferation | actives 21% (n = 5,600) | inhibition, % at 2.09 µM | T. cruzi beta-gal in NIH3T3, GalScreen luminescence, 90 h | shares compounds with T cruzi growth-1;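 active = mean inhibition above about 95%, with at least 55% of replicates also reaching it, limit read from the data; inconclusive = meets just one of the two conditions; inactive = meets neither condition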;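 also: plate controls were neutral control median for no effect and positive control median for full effect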
3T3 cytotox: kills mouse NIH/3T3 fibroblasts; shares compounds with T cruzi growth-1; NIH/3T3 viability, CellTiter-Glo ATP luminescence, 90 h; cytotoxicity (signal decrease), % at 8.35 µM; actives 14% (n = 5,600); AID 651742;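 active = mean signal decrease across replicates above about 35% based on untreated-well scatter, with enough replicates individually passing, limit read from the data; inconclusive = no rule stated though some were filed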;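 also: 0% = median of neutral control wells and 100% = median of positive control wells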
3T3 cytotox 2: NIH/3T3 (mouse) viability loss; shares compounds with T cruzi growth-1; NIH/3T3 viability, CellTiter-Glo ATP luminescence, 90 h; inhibition, % at 24.9 µM; actives 56% (n = 5,600); AID 651744;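 active = mean loss of cell viability signal at or above a set limit, and enough replicates individually reaching it; inconclusive = meets only the mean limit or only the replicate share; inactive = meets neither condition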;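 also: 0% = median of neutral control wells and 100% = median of positive control wells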
Numbers without * were called inactive; ? = inconclusive; / = not tested or not shown. In the library only some 5.8% were active in any assay of this set; here they are far more common.

SMILES	Pf Dd2 inh	GASC1 inh	T cruzi growth-1	IDH1 R132H inh	T cruzi growth-2	T cruzi growth-3	3T3 cytotox	3T3 cytotox 2
C/C=C/c1ccc([C@@H]2[C@H](CO)N[C@H]2CN(CC)C(=O)c2ccccn2)cc1	-6.2	2.9	20.7	/	/	/	/	/
C[C@@H]1CCCCO[C@@H](CN(C)C(=O)c2ccccc2)[C@H](C)CN([C@H](C)CO)C(=O)c2cc(NC(=O)Nc3ccc(C(F)(F)F)cc3)ccc2O1	-56.7	-0.6	?	/	102.6*	117.5*	-6.8	8.8
C[C@@H]1CN([C@H](C)CO)C(=O)c2cc(NC(=O)Nc3cccc4ccccc34)ccc2O[C@H]1CN(C)Cc1ccc(-c2ccccc2)cc1	8.5	0.6	112.3*	-0.6	103.2*	90.7	8.7	-1.4
C[C@@H]1CN([C@H](C)CO)C(=O)c2cc(NC(=O)Nc3ccc(F)cc3)ccc2O[C@@H](C)CCCCO[C@@H]1CN(C)C(=O)NC1CCCCC1	-72.1	4.5	54.8	0.1	/	/	/	/
O=C(c1cccnc1)N1CCCCN2[C@H](CO)[C@H](c3ccc(C#Cc4ccccc4)cc3)[C@@H]2C1	11.0	/	100.5*	/	109.7*	73.3	61.4*	42.6*
CO[C@H]1CN(C)C(=O)c2cc(NC(=O)C3CC3)ccc2OC[C@H](C)N(Cc2cc(F)ccc2F)C[C@@H]1C	-76.6	-0.9	97.2*	-0.3	108.4*	24.5	20.6	45.1*
N#C[C@@H]1[C@@H](c2ccc(-c3cccc(F)c3)cc2)[C@@H](CO)N1C(=O)NC1CCCC1	-20.5	2.3	91.4	0.1	/	/	/	/
COC(=O)CN(c1cc(Cl)cc(Cl)c1)S(=O)(=O)c1ccccc1	/	/	/	-0.6	/	/	/	/
C[C@@H]1CN([C@H](C)CO)C(=O)c2cccc(NC(=O)Nc3ccc(C(F)(F)F)cc3)c2O[C@H]1CN(C)Cc1ccc(Cl)c(Cl)c1	-16.4	0.6	?	/	98.9*	108.1*	22.3	104.8*
C[C@H]1CN([C@@H](C)CO)C(=O)c2cccc(NC(=O)Nc3ccc4c(c3)OCO4)c2O[C@H]1CN(C)Cc1ccc(C(=O)Nc2ccccc2N)cc1	-78.0	5.3	110.0	/	/	/	/	/
C[C@@H]1CCCCO[C@H](CN(C)S(=O)(=O)c2ccc(F)cc2)[C@@H](C)CN([C@@H](C)CO)C(=O)c2cc(NC(=O)Nc3ccc(F)cc3)ccc2O1	-65.9	0.4	100.1*	-10.8	108.1*	45.7	9.8	50.9*
O=C(NCC[C@H]1CC[C@H](NS(=O)(=O)c2cccc(Cl)c2)[C@@H](CO)O1)c1cnccn1	-2.1	-2.0	143.8*	-0.2	21.1	-28.5	-16.2	18.2
O=C1C(=O)N(CCN2CCOCC2)C(c2ccc(Cl)cc2)C1C(=O)c1cccs1 (stereo unspecified)	/	/	/	-0.2	/	/	/	/
C[C@H](CO)N1C[C@H](C)[C@H](CN(C)S(=O)(=O)c2ccc(F)cc2)Oc2cc(C3=CCCCC3)ccc2S1(=O)=O	-64.3	-1.1	118.2*	/	101.4*	105.3*	46.1*	61.8*
C[C@H](CO)N1C[C@H](C)[C@@H](CN(C)Cc2ccc(C(=O)Nc3ccccc3N)cc2)Oc2c(NC(=O)Nc3ccc4c(c3)OCO4)cccc2C1=O	-87.9*	-1.1	107.1*	/	102.6*	88.3	-0.9	53.6*
COc1ccc(S(=O)(=O)N(C)C[C@H]2Oc3cc(-c4ccccc4OC)ccc3S(=O)(=O)N([C@H](C)CO)C[C@H]2C)cc1	-62.0	-2.6	122.9*	2.3	98.5*	58.2	20.9	36.6*
CCOc1ccc(NC(=O)C(C)Sc2ncnc3sc(-c4ccccc4)cc23)cc1 (stereo unspecified)	/	/	/	0.2	/	/	/	/
COc1ccccc1C#Cc1ccc([C@H]2[C@@H](CO)N(C(=O)C3CCCC3)[C@H]2C#N)cc1	-26.9	-3.6	/	/	/	/	/	/
COc1ccc(S(=O)(=O)N(C)C[C@H]2Oc3cc(C#CC4CC4)ccc3S(=O)(=O)N([C@@H](C)CO)C[C@H]2C)cc1	-60.5	-0.8	109.8*	/	109.4*	?	-7.7	57.3*
COc1ccc(S(=O)(=O)Nc2ccc3c(c2)C(=O)N([C@H](C)CO)C[C@H](C)[C@@H](CN(C)C(=O)Nc2cccc4ccccc24)OCCCC[C@@H](C)O3)cc1	-57.5	0.9	39.9	/	/	/	/	/
O=C(Nc1ccccc1)N1CCCCN2[C@H](C1)[C@H](c1ccc(C#CC3CC3)cc1)[C@@H]2CO	-58.4	0.2	54.4	/	/	/	/	/
COc1cccc(NC(=O)N(C)C[C@@H]2Oc3ncc(C#Cc4ccccc4)cc3C(=O)N([C@@H](C)CO)C[C@@H]2C)c1	-47.7	/	?	0.0	100.2*	58.0	28.6	11.8
COc1ccc(CN(C)C[C@H]2Oc3c(NC(=O)Nc4ccc(OC)cc4)cccc3C(=O)N([C@@H](C)CO)C[C@H]2C)cc1	-30.1	-0.5	-26.7	1.7	/	/	/	/
N#C[C@@H]1[C@@H](c2ccc(C3=CCCCC3)cc2)[C@H](CO)N1C(=O)NC1CCCCC1	-28.2	-0.8	97.5*	/	102.8*	66.5	-9.7	87.1*
C/C=C/c1ccc([C@@H]2[C@@H](CO)N3CCCCN(S(=O)(=O)c4cccc(C)c4)C[C@@H]23)cc1	-37.2	0.1	108.2*	/	100.1*	81.5	-5.8	73.3*
SMILES	Pf Dd2 inh	GASC1 inh	T cruzi growth-1	IDH1 R132H inh	T cruzi growth-2	T cruzi growth-3	3T3 cytotox	3T3 cytotox 2
C[C@@H]1CCCCO[C@H](CN(C)Cc2ccc(C(F)(F)F)cc2)[C@@H](C)CN([C@H](C)CO)C(=O)c2cc(NC(=O)c3ccccc3)ccc2O1	-36.8	0.5	92.9	/	/	/	/	/
OC[C@@H]1[C@H](c2ccc(C#Cc3ccccc3)cc2)[C@H]2CN(CC3CCOCC3)CCCCN12	-53.7	0.1	117.3*	/	99.7*	88.3	23.0	104.6*
C[C@H]1CCCCO[C@H](CN(C)C(=O)Nc2cccc3ccccc23)[C@@H](C)CN([C@@H](C)CO)C(=O)c2cc(NC(=O)c3ccccc3)ccc2O1	-40.9	-2.1	79.9	/	/	/	/	/
COc1ccc(CN(C)C[C@H]2OCCCC[C@H](C)Oc3ccc(NS(=O)(=O)c4ccc(Cl)cc4)cc3C(=O)N([C@@H](C)CO)C[C@@H]2C)cc1	-41.3	-0.8	?	2.0	101.3*	37.3	5.7	104.2*
COc1cccc(CN2CCCCN3[C@H](C2)[C@@H](c2ccc(-c4cccnc4)cc2)[C@@H]3CO)c1	-62.5	-0.3	72.8	/	/	/	/	/
C[C@@H]1CCCCO[C@H](CN(C)C(=O)Nc2ccc(C(F)(F)F)cc2)[C@H](C)CN([C@@H](C)CO)C(=O)c2cc(NC(=O)Nc3ccc(F)cc3)ccc2O1	-76.1	2.1	111.2*	/	105.8*	117.6*	-8.4	13.2
O=C(CCCCCCC(=O)Nc1ccccc1O)N/N=C/c1cccc(OCCO)c1	/	/	/	-0.6	/	/	/	/
C[C@@H]1CN([C@H](C)CO)C(=O)c2cccc(NC(=O)c3ccncc3)c2O[C@H]1CN(C)CC1CC1	-12.4	1.2	48.4	0.8	/	/	/	/
COc1ccc(S(=O)(=O)N(C)C[C@H]2OCCCC[C@@H](C)Oc3ccc(NS(=O)(=O)c4ccc(F)cc4)cc3C(=O)N([C@@H](C)CO)C[C@H]2C)cc1	-51.3	0.8	100.4*	3.2	98.5*	75.1	-16.2	-14.6
